Experimental findings from ChEMBL document CHEMBL1128278, “Design, synthesis, and structure--activity relationship studies for a new imidazole series of J774 macrophage specific acyl-CoA:cholesterol acyltransferase (ACAT) inhibitors” (J Med Chem, 1995) are described below.

For assay [1], the target named is T1, Sterol O-acyltransferase 1 (Rattus norvegicus, UniProt O70536).
T1 sequence (O70536 whole entry): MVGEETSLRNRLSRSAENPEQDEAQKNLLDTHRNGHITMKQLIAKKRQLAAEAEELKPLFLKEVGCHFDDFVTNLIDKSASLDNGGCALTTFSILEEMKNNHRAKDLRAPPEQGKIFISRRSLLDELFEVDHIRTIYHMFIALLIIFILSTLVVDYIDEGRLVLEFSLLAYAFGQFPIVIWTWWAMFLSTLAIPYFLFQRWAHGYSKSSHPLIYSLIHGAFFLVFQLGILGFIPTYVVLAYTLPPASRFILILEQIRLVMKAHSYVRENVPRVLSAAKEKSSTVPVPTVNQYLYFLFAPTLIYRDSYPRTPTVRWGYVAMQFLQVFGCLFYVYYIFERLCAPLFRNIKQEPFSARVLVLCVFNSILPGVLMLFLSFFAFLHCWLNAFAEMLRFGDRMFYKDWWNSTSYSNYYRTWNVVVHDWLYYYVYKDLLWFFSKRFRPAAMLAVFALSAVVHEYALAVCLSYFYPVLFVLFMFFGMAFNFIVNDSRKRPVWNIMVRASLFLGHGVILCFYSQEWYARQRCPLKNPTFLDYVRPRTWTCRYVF
Kind of assay: Concentration required to inhibit 50% activity of Acyl coenzyme A:cholesterol acyltransferase 1 in vitro using rat liver microsome. Format: microsomes. Summed up:
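Rat liver microsomes; ACAT activity read as [14C]cholesteryl oleate formed from [14C]oleoyl-CoA (pmol/min/mg). Inhibitors added in 5 µL DMSO. Duplicate assays with at least four inhibitor concentrations bracketing the IC50; IC50 is the concentration giving 50% inhibition of ACAT activity. Average range of replicates ±17%.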

Assay [2] in a line: Acyl coenzyme A:cholesterol acyltransferase inhibition in cell culture measured in murine J774 macrophages.

Some results are limits rather than exact numbers.

Turning to `CCCCCCCN(CCCCCSc1nc(-c2ccc(OC)cc2)c(-c2ccc(OC)cc2)[nH]1)C(=O)Nc1ccc(F)cc1F`, the IC50 turned out to be 140 nM in assay [1] (read-out: IC50) and 80 nM in assay [2].

On to `CCOCCOCCN(CCCCCSc1nc(-c2ccccc2)c(-c2ccccc2)[nH]1)C(=O)Nc1ccc(F)cc1F`, for which the IC50 in assay [1] (read-out: IC50) was found to be 50 nM; in assay [2] it was 4010 nM. For `CCCCCCCN(CCCCCSc1nc(-c2ccco2)c(-c2ccco2)[nH]1)C(=O)Nc1ccc(F)cc1F` the same measures were 200 nM and 450 nM. Taken in the same sequence, the figures for `CCCCCCCN(CCCCCSc1nc(C2CCCCC2)c(C2CCCCC2)[nH]1)C(=O)Nc1ccc(F)cc1F` were 20 nM and 640 nM. For `CCCCCCCN(CCCCCSc1nc(-c2ccc(OC)cc2)c(-c2ccc(OC)cc2)[nH]1)C(=O)Oc1ccccc1` the same measures were 640 nM and 32 nM.

For `CCCCCCCN(CCCCCSc1nc(-c2ccccc2OC)c(-c2ccccc2OC)[nH]1)C(=O)Nc1ccc(F)cc1F`, the values for the IC50 in assay [1] (read-out: IC50) and in assay [2] were 350 nM and 2070 nM, respectively.

As for `CCCCCCCN(CCCCCSc1nc(-c2ccc(N(C)C)cc2)c(-c2ccc(N(C)C)cc2)[nH]1)C(=O)Nc1ccc(F)cc1F`, the IC50 in assay [1] (read-out: IC50) worked out at 50 nM; in assay [2], 80 nM. Taken in the same sequence, the figures for `CC(C)NC(=O)N(CCN(C)CCSc1nc(-c2ccccc2)c(-c2ccccc2)[nH]1)CCN1CCOCC1` were 350 nM and 6280 nM.

`O=C(Nc1ccc(F)cc1F)N(CCCCCSc1nc(-c2ccccc2)c(-c2ccccc2)[nH]1)CCOCCO`: the IC50 was determined as 40 nM in assay [1] (read-out: IC50) and 6740 nM in assay [2]. For `CCCCCCCN(CCCCCSc1nc(-c2ccc(O)cc2)c(-c2ccc(O)cc2)[nH]1)C(=O)Nc1ccc(F)cc1F` the same measures were 2400 nM and 4750 nM. In the case of `CCCCCCCN(CCN(C)CCSc1nc(-c2ccccc2)c(-c2ccccc2)[nH]1)C(=O)Nc1ccc(F)cc1F`, the IC50 came out at 170 nM in assay [1] (read-out: IC50) and 1470 nM in assay [2]. As to `CCCCCCCN(CCCCCSc1nc(-c2ccc(N(C)C)cc2)c(-c2ccc(N(C)C)cc2)[nH]1)C(=O)CC1CCCCC1`, the IC50 in assay [1] (read-out: IC50) amounted to 50 nM; in assay [2] it was 16 nM. Taken in the same sequence, the figures for `CCCCCCCN(CCCCCSc1nc(-c2ccccn2)c(-c2ccccn2)[nH]1)C(=O)Nc1ccc(F)cc1F` were 1000 nM and 2250 nM. Taken in the same sequence, the figures for `CCCCCCCN(CCCCCSc1nc(-c2ccc(OC)cc2)c(-c2ccc(OC)cc2)[nH]1)C(=O)NC(C)C` were 160 nM and 4 nM. As for `COCCOCCN(CCCCCSc1nc(-c2ccc(N(C)C)cc2)c(-c2ccc(N(C)C)cc2)[nH]1)C(=O)NC(C)C`, the half-inhibitory concentration (IC50) result was “Not Active” in assay [1] and 7510 nM in assay [2]. Consider `CCOCCOCCN(CCCCCSc1nc(-c2ccc(SC)cc2)c(-c2ccc(SC)cc2)[nH]1)C(=O)NC(C)C`, for which the IC50 in assay [1] (read-out: IC50) was 280 nM; in assay [2], 40 nM. Taken in the same sequence, the figures for `CCCCCCCN(CCCCCSc1nc(C(C)C)c(C(C)C)[nH]1)C(=O)Nc1ccc(F)cc1F` were 20 nM and 640 nM. Taken in the same sequence, the figures for `CCCCCCCN(CCCCCSc1nc2c([nH]1)-c1ccccc1OCOc1ccccc1-2)C(=O)Nc1ccc(F)cc1F` were 30 nM and 840 nM. Consider `CCCCCCCN(CCCCCSc1nc(-c2ccc(N(C)C)cc2)c(-c2ccc(N(C)C)cc2)[nH]1)C(=O)Oc1ccccc1`, for which the results for the IC50 in assay [1] (read-out: IC50) and in assay [2] were 120 nM and 60 nM, respectively. Taken in the same sequence, the figures for `COCCOCCN(CCCCCSc1nc(-c2ccc(OC)cc2)c(-c2ccc(OC)cc2)[nH]1)C(=O)NC(C)C` were 500 nM and 360 nM.

For `CCCCCCCN(CCCCCSc1nc(-c2ccc(C)cc2)c(-c2ccc(C)cc2)[nH]1)C(=O)Nc1ccc(F)cc1F`, the IC50 in assay [1] (read-out: IC50) was 80 nM; in assay [2], 290 nM. Taken in the same sequence, the figures for `CN(CCSc1nc(-c2ccccc2)c(-c2ccccc2)[nH]1)CCN(CCN1CCOCC1)C(=O)Nc1ccc(F)cc1F` were 240 nM and 2740 nM.

Consider `CCCCCCCN(CCOCCSc1nc(-c2ccccc2)c(-c2ccccc2)[nH]1)C(=O)Nc1ccc(F)cc1F`, for which the IC50 in assay [1] (read-out: IC50) stood at 80 nM; in assay [2], 3980 nM. For `CCCCCCCN(CCCCCSc1nc(-c2ccc(F)cc2)c(-c2ccc(F)cc2)[nH]1)C(=O)Nc1ccc(F)cc1F` the same measures were 40 nM and 3500 nM. Taken in the same sequence, the figures for `CCCCCCCN(CCCCCSc1nc(-c2ccc(OC)cc2)c(-c2ccc(OC)cc2)[nH]1)C(=O)CC1CCCCC1` were 11 nM and 29 nM. For `CC(C)NC(=O)N(CCCCCSc1nc(-c2ccccc2)c(-c2ccccc2)[nH]1)CCOCCO` the same measures were 90 nM and 6840 nM. In assay [2], `COc1ccc(-c2nc(SCCCCCN(CCCCCO)C(=O)NC(C)C)[nH]c2-c2ccc(OC)cc2)cc1` displayed an IC50 of 1000 nM. As for `CCCCOCCN(CCCCCSc1nc(-c2ccccc2)c(-c2ccccc2)[nH]1)C(=O)Nc1ccc(F)cc1F`, the results for the IC50 in assay [1] (read-out: IC50) and in assay [2] were 70 nM and 1750 nM, respectively. For `CCN(CC)CCN(CCCCCSc1nc(-c2ccccc2)c(-c2ccccc2)[nH]1)C(=O)Nc1ccc(F)cc1F` the same measures were 80 nM and 2180 nM.

As for `CCN(CC)CCN(CCCCCSc1nc(-c2ccccc2)c(-c2ccccc2)[nH]1)C(=O)NC(C)C`, the values for the IC50 in assay [1] (read-out: IC50) and in assay [2] were 660 nM and 580 nM, respectively. Taken in the same sequence, the figures for `CCCCCCCN(CCOCCSc1nc(-c2ccccc2)c(-c2ccccc2)[nH]1)C(=O)NC(C)C` were 190 nM and 990 nM. Taken in the same sequence, the figures for `CCCCCCCN(CCCCCSc1nc(-c2ccc(C(F)(F)F)cc2)c(-c2ccc(C(F)(F)F)cc2)[nH]1)C(=O)Nc1ccc(F)cc1F` were 39900 nM and 25000 nM. For `COc1ccc(-c2nc(SCCCCCN(CCOCCO)C(=O)Nc3ccc(F)cc3F)[nH]c2-c2ccc(OC)cc2)cc1`, the IC50 turned out to be 230 nM in assay [1] (read-out: IC50) and 840 nM in assay [2]. For `COc1ccc(-c2nc(SCCCCCN(CCN3CCOCC3)C(=O)Nc3ccc(F)cc3F)[nH]c2-c2ccc(OC)cc2)cc1` the same measures were 270 nM and 1340 nM. `CCCCCCCN(CCCCCSc1nc2c([nH]1)-c1ccccc1Oc1ccccc1-2)C(=O)Nc1ccc(F)cc1F`: the results for the IC50 in assay [1] (read-out: IC50) and in assay [2] were 60 nM and 1720 nM, respectively.

Turning to `CCCCCCCN(CCOCCSc1nc(-c2ccc(OC)cc2)c(-c2ccc(OC)cc2)[nH]1)C(=O)NC(C)C`, the IC50 in assay [1] (read-out: IC50) came out at 850 nM; in assay [2], 340 nM.

With `CCCCCCCN(CCCCCSc1nc(-c2cccs2)c(-c2cccs2)[nH]1)C(=O)Nc1ccc(F)cc1F`, the IC50 in assay [1] (read-out: IC50) was 60 nM; in assay [2] it was 940 nM. Taken in the same sequence, the figures for `CCCCCCCN(CCCCCSc1nc(-c2cccc(OC)c2)c(-c2cccc(OC)c2)[nH]1)C(=O)Nc1ccc(F)cc1F` were 40 nM and 360 nM. Taken in the same sequence, the figures for `CCCCCCCN(CCOCCSc1nc(-c2ccc(OC)cc2)c(-c2ccc(OC)cc2)[nH]1)C(=O)Nc1ccc(F)cc1F` were 2300 nM and 500 nM. Taken in the same sequence, the figures for `CCCCCCCN(CCCCCSc1nc(CCC)c(CCC)[nH]1)C(=O)Nc1ccc(F)cc1F` were 60 nM and 2700 nM. With `CCCCCCCN(CCCCCSc1nc(-c2ccc(S(C)(=O)=O)cc2)c(-c2ccc(S(C)(=O)=O)cc2)[nH]1)C(=O)Nc1ccc(F)cc1F`, the IC50 in assay [1] (read-out: IC50) was more than 50000 nM; in assay [2], 2020 nM.

Turning to `COCCOCCN(CCCCCSc1nc(-c2ccc(OC)cc2)c(-c2ccc(OC)cc2)[nH]1)C(=O)Nc1ccc(F)cc1F`, the IC50 in assay [1] (read-out: IC50) is 340 nM; in assay [2], 250 nM. As to `CCCCOCCN(CCCCCSc1nc(-c2ccccc2)c(-c2ccccc2)[nH]1)C(=O)NC(C)C`, the figures for the IC50 in assay [1] (read-out: IC50) and in assay [2] were 190 nM and 840 nM, respectively. For `CCOCCOCCN(CCCCCSc1nc(-c2ccccc2)c(-c2ccccc2)[nH]1)C(=O)NC(C)C` the same measures were 30 nM and 3020 nM. Taken in the same sequence, the figures for `CCCCCCCN(CCCCCSc1nc(-c2ccc(SC)cc2)c(-c2ccc(SC)cc2)[nH]1)C(=O)Nc1ccc(F)cc1F` were 70 nM and 50 nM. For `COc1ccc(-c2nc(SCCCOCCN(CCOCCO)C(=O)NC(C)C)[nH]c2-c2ccc(OC)cc2)cc1` the same measures were 480 nM and 2420 nM. Turning to `O=C(Nc1ccc(F)cc1F)N(CCCCCSc1nc(-c2ccccc2)c(-c2ccccc2)[nH]1)CCN1CCOCC1`, the values for the IC50 in assay [1] (read-out: IC50) and in assay [2] were 70 nM and 880 nM, respectively. Taken in the same sequence, the figures for `CCCCCCCN(CCN(C)CCSc1nc(-c2ccccc2)c(-c2ccccc2)[nH]1)C(=O)NC(C)C` were 260 nM and 2400 nM.
